Key:
[1] = Induction of morphine release at 37.5 nmol in presence of 25 mg/ml HSA assessed as morphine level after 15 mins by UPLC; settings: human, 0.25 h
How it was run: (§1)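 PDB (37.5 nmol initial) incubated at 37 °C in 300 µl total with 150 µl sample: purified human serum BCE (0.5 U/ml) or HSA (25 mg/ml), both equivalent to 50% of serum levels, or 50% human plasma in PBS. Aliquots taken over time, mixed with 2 vol ice-cold 10% DMSO in acetonitrile, centrifuged. Supernatant run on UPLC. Morphine quantified from morphine standard curve (1.6–1.75 min peak area).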

Plasma [2] = assay: Induction of morphine release at 37.5 nmol in presence of human plasma assessed as morphine level per ml plasma by UPLC; type: cell-free
How it was run: (§2)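 Rates were taken from the linear 0–15 min time points. The mix held 37.5 nmol PDB initial and 150 µl plasma or enzyme sample (BCE 0.5 U/ml, HSA 25 mg/ml) in 300 µl total at 37 °C. After ANDM deproteinisation, morphine was measured by UPLC. Rates are expressed per ml of plasma or of enzyme sample at its human-plasma level.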

[3] = Induction of morphine release at 37.5 nmol in presence of butyryl choline esterase assessed as morphine level per mg of protein by UPLC; settings: isolated protein
[4] = Induction of morphine release at 37.5 nmol in presence of 0.5 U/ml butyryl choline esterase assessed as morphine level after 3 to 6 hrs by UPLC; type: physicochemical; settings: isolated protein; how it was run: as §1
[5] = Induction of morphine release at 37.5 nmol in presence of 25 mg/ml HSA assessed as morphine level after 2 to 6 hrs by UPLC; settings: human; how it was run: as §1
Plasma [6] = assay: Induction of morphine release at 37.5 nmol in presence of 50% human plasma after 6 hrs by UPLC; type: cell-free; how it was run: as §1
Plasma [7] = assay: Induction of morphine release at 37.5 nmol in presence of mouse plasma assessed as morphine level per ml plasma by UPLC; type: cell-free; how it was run: as §2
[8] = Induction of morphine release at 37.5 nmol in presence of guinea pig plasma assessed as morphine level per ml plasma by UPLC; type: cell-free, Cavia porcellus; how it was run: as §2
Plasma [9] = assay: Induction of morphine release at 37.5 nmol in presence of rat plasma assessed as morphine level per ml plasma by UPLC; type: cell-free; how it was run: as §2
[10] = Induction of morphine release at 37.5 nmol in presence of HSA assessed as morphine level per mg of protein by UPLC; settings: human
Plasma [11] = assay: Induction of morphine release at 37.5 nmol in presence of 50% human plasma after 15 mins by UPLC; type: cell-free; settings: 0.25 h; how it was run: as §1
[12] = Induction of morphine release at 37.5 nmol in presence of 0.5 U/ml butyryl choline esterase assessed as morphine level after 15 mins by UPLC; type: physicochemical; settings: isolated protein, 0.25 h; how it was run: as §1
SK-N-SH = assay: Induction of morphine release in human SK-N-SH cells assessed as morphine induced inhibition of forskolin-induced cAMP production ny chemiluminescent assay; type: cell-based
How it was run: (§3)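 PDA (0.8 mM) was preincubated 24 h with PBS or 50% human plasma. SK-N-SH cells were switched to serum-free medium, exposed to the solutions (equivalent to 5 µM prodrug) for 15 min, then given 5 µM forskolin or vehicle for 15 min. Cells were rinsed and lysed, and cAMP was measured by chemiluminescent assay against a cAMP standard curve.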

[13] = Induction of morphine release at 37.5 nmol in presence of 50% human plasma assessed as disappearance of compound peak during 5 to 10 mins at 250 uM; type: cell-free; settings: read-out: Activity
How it was run: (§4)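 PDA (250 µM) incubated with 50% plasma in PBS at 37 °C. Aliquots were withdrawn at intervals, quenched with 2 vol ice-cold 10% DMSO/acetonitrile and centrifuged. The supernatant was analysed by UPLC, following the PDA peak (4.3–4.4 min) and the morphine peak. Morphine was calculated from a morphine standard curve.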

[14] = Induction of morphine release at 37.5 nmol in presence of 50% rat plasma assessed as disappearance of compound peak during 5 to 10 mins at 250 uM; type: cell-free; settings: read-out: Activity; how it was run: as §4
[15] = Induction of morphine release at 37.5 nmol in presence of 50% guinea pig plasma assessed as disappearance of compound peak during 5 to 10 mins at 250 uM; type: cell-free, Cavia porcellus; settings: read-out: Activity; how it was run: as §4
[16] = Induction of morphine release in PBS solution assessed as morphine induced inhibition of forskolin-induced cAMP production ny chemiluminescent assay; type: physicochemical; settings: buffer; how it was run: as §3
[17] = Stability in PBS solution up to 24 hrs; type: physicochemical; settings: buffer
How it was run: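 PDA incubated in PBS under the plasma-incubation conditions for up to 24 h, then analysed by UPLC.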

[18] = Induction of morphine release at 37.5 nmol in presence of 50% mouse plasma assessed as disappearance of compound peak during 5 to 10 mins at 250 uM; type: cell-free; settings: read-out: Activity; how it was run: as §4

Which results are given for CN1CC[C@]23c4c5ccc(OC(=O)c6ccc(OCC(=O)NCCOCCOCCNC(=O)OC(C)(C)C)cc6)c4O[C@H]2[C@@H](O)C=C[C@H]3[C@H]1C5?
Activity [1]: 1%; Activity (Plasma [2]): 1.1 nmol/min; Activity [3]: 0.8 nmol/min; Activity [4]: 4%; Activity [5]: 2%; Activity (Plasma [6]): 20%; Activity (Plasma [7]): 20.9 nmol/min; Activity [8]: 2.9 nmol/min; Activity (Plasma [9]): 4.2 nmol/min; Activity [10]: 0.3 nmol/min; Activity (Plasma [11]): 4%; Activity [12]: 2.5%

With CN1CC[C@]23c4c5ccc(OC(=O)CCC(=O)OC(C)(C)C)c4O[C@H]2[C@@H](O)C=C[C@H]3[C@H]1C5 as the molecule, how does the Activity (SK-N-SH) read?
Its Activity is “Active”.

And the metabolised at 250 µM [13]?
The metabolised at 250 µM was greater than 90%.

And the metabolised at 250 µM [14]?
The metabolised at 250 µM was greater than 90%.

And the metabolised at 250 µM [15]?
Its metabolised at 250 µM is greater than 90%.

What about the Activity [16] of the same molecule?
The Activity was “Not Active”.

What about the Stability [17] of the same molecule?
Its Stability is “Stable”.

What about the metabolised at 250 µM [18] of the same molecule?
The metabolised at 250 µM was greater than 90%.
